Assays:
[1] = Cytotoxicity against human NF103 cells assessed as cell survival at 100 uM after 24 hrs by MTT assay relative to control; format: cell-based; details: read-out: Survival
In short: (§1)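 Cells grown in DMEM with 10% FCS (HT-29 in McCoy's with 10% FCS), seeded in 96-well plates, and grown 48 h before dosing. Exposed to 100 µM final compound (0.1% DMSO) for 24 h at 37 °C. MTT 1 mg/ml in medium was added for 4 h, formazan dissolved in DMSO, and A570 read. Survival is relative to the 0.1% DMSO control (100%); triplicate, mean ± SD.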

MCF7 = experiment: Cytotoxicity against human MCF7 cells assessed as cell survival at 100 uM after 24 hrs by MTT assay relative to control; format: functional; details: MCF7, 24 h, read-out: Survival; in short: as §1
HepG2 = experiment: Cytotoxicity against human HepG2 cells assessed as cell survival at 100 uM after 24 hrs by MTT assay relative to control; format: functional; details: HepG2, 24 h, read-out: Survival; in short: as §1
HeLa = experiment: Cytotoxicity against human HeLa cells assessed as cell survival at 100 uM after 24 hrs by MTT assay relative to control; format: functional; details: read-out: Survival; in short: as §1
HT-29 = experiment: Cytotoxicity against human HT-29 cells assessed as cell survival at 100 uM after 24 hrs by MTT assay relative to control; format: functional; details: HT-29, 24 h, read-out: Survival; in short: as §1

| SMILES | viability at 24 h, 100 µM [1] [%] | viability at 100 µM (MCF7) [%] | viability at 100 µM (HepG2) [%] | viability at 100 µM (HeLa) [%] | viability at 100 µM (HT-29) [%] |
| --- | --- | --- | --- | --- | --- |
| O=S(=O)(c1ccc(Cl)cc1F)N1CCN(C(c2ccccc2)c2ccccc2)CC1 | 61 | 64 | 70.1 | 61.9 | 76.3 |
| O=S(=O)(CC(F)(F)F)N1CCN(C(c2ccccc2)c2ccccc2)CC1 | 54.9 | 41.1 | 47.8 | 47.7 | 43.6 |
| S=C(Nc1cccc(Cl)c1)N1CCN(C(c2ccccc2)c2ccccc2)CC1 | 56.8 | 73.6 | 69.5 | 69.8 | 69.3 |
| CC1(C)C2CCC1(CS(=O)(=O)N1CCN(C(c3ccccc3)c3ccccc3)CC1)C(=O)C2 (stereo not given) | 60.4 | 61.7 | 72.6 | 65.2 | 79.2 |
| O=S(=O)(c1ccccc1)N1CCN(C(c2ccccc2)c2ccccc2)CC1 | 57.4 | 68.1 | 66.2 | 61.9 | 69.3 |
| O=C(N1CCOCC1)N1CCN(C(c2ccccc2)c2ccccc2)CC1 | 56.1 | 68.7 | 61.9 | 53.9 | 63.4 |
| S=C(Nc1ccccc1Cl)N1CCN(C(c2ccccc2)c2ccccc2)CC1 | 59.1 | 69.8 | 71.8 | 63.1 | 70.8 |
| Fc1ccc(NC(=S)N2CCN(C(c3ccccc3)c3ccccc3)CC2)cc1 | 52.7 | 43.9 | 45.4 | 48.4 | 47.4 |
| COc1cccc(NC(=S)N2CCN(C(c3ccccc3)c3ccccc3)CC2)c1 | 57.8 | 58.7 | 64.5 | 72.8 | 64.8 |
| O=C(C1CC1)N1CCN(C(c2ccccc2)c2ccccc2)CC1 | 55.1 | 61 | 62.9 | 70.3 | 72 |
| S=C(Nc1ccc(Cl)cc1)N1CCN(C(c2ccccc2)c2ccccc2)CC1 | 54.8 | 66.9 | 66.2 | 73.9 | 73.8 |
| O=C(N1CCCC1)N1CCN(C(c2ccccc2)c2ccccc2)CC1 | 54 | 71.4 | 66.2 | 64.2 | 70.2 |
| O=C(c1ccno1)N1CCN(C(c2ccccc2)c2ccccc2)CC1 | 58.6 | 44.2 | 46.1 | 46.8 | 47.5 |
| S=C(Nc1ccc(Cl)cc1Cl)N1CCN(C(c2ccccc2)c2ccccc2)CC1 | 53.5 | 45.6 | 59.2 | 45.5 | 68.2 |
| COc1ccc(NC(=S)N2CCN(C(c3ccccc3)c3ccccc3)CC2)cc1 | 55.9 | 63.7 | 48.8 | 66 | 55.6 |
| COc1ccccc1NC(=S)N1CCN(C(c2ccccc2)c2ccccc2)CC1 | 59.7 | 54.5 | 61 | 56.8 | 62.1 |

From ChEMBL document CHEMBL1137717, “Synthesis and in vitro antiproliferative activity of novel 1-benzhydrylpiperazine derivatives against human cancer cell lines” (Eur J Med Chem, 2009)
